Converted amounts (≈) assume the structure as drawn.
Experiments:
[1] = system: Cryptococcus neoformans; assay: Antifungal activity against Cryptococcus neoformans after 48 hrs by NCCLS M27A method; assay type: functional
Method in brief: (§1)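 Yeast-like strain grown on SD agar at 30 °C. One colony cultured overnight in SD broth at 30 °C to OD600 0.6–0.9, then diluted 1:5000 in SD broth. Broth microdilution from 20 mg/mL stocks in 95% EtOH, with 4-fold serial dilution and a no-compound negative column. Incubated 30 °C, 48 h. MIC is the lowest concentration giving ≥80% growth reduction.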

[2] = system: Scedosporium boydii; assay: Antifungal activity against Pseudallescheria boydii after 48 hrs by NCCLS M27A method; assay type: functional
Method in brief: (§2)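 Filamentous fungi grown on Sabouraud dextrose (SD) agar at 30 °C. Hyphae-containing agar block blended in SD broth, then diluted 1:5000 in SD broth. Broth microdilution in SD broth from 20 mg/mL stocks in 95% EtOH, with 4-fold serial dilution and a no-compound negative column. Incubated 30 °C, 48 h. MIC is the lowest concentration giving ≥80% growth reduction.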

[3] = system: Candida albicans; assay: Potentiation of drimane-type sesquiterpene-induced antifungal activity against wild type Candida albicans Al-1 assessed as fractional inhibition concentration index; assay type: functional
Method in brief: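 Broth microdilution in Sabouraud dextrose broth against C. albicans Al-1 (wild type), incubated at 30 °C for 48 h. Each sesquiterpene was tested alone, dillapiol alone, and the two combined at 1:5. A one-row 2-fold serial dilution started at 1000 µg/mL. MIC was the lowest concentration giving ≥80% growth reduction. FICI = FIC of dillapiol + FIC of compound, where FIC = MIC in combination / MIC alone.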

[4] = system: Candida albicans; assay: Antifungal activity against wild type Candida albicans Al-1 after 48 hrs by NCCLS M27A method; assay type: functional; method in brief: as §1
[5] = system: Candida albicans; assay: Antifungal activity against wild type Candida albicans Al-1 in presence of dillapiol; assay type: functional
Method in brief: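 Synergy run by a similar broth-microdilution MIC method in C. albicans Al-1. One-row 2-fold serial dilution starting at 1000 µg/mL, testing compound alone, dillapiol alone, and compound plus dillapiol (1:5). FIC is the MIC in combination divided by the MIC alone. FICI is the dillapiol FIC plus the compound FIC.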

[6] = system: Exophiala dermatitidis; assay: Antifungal activity against yeast-like Wangiella dermatitidis after 48 hrs by NCCLS M27A method
[7] = system: Scheffersomyces shehatae; assay: Antifungal activity against Candida shehatae after 48 hrs by NCCLS M27A method; assay type: functional; method in brief: as §1
[8] = system: Candida albicans; assay: Antifungal activity against azole-resistant Candida albicans D10 after 48 hrs by NCCLS M27A method; assay type: functional; method in brief: as §1
[9] = system: Saccharomyces cerevisiae; assay: Antifungal activity against Saccharomyces cerevisiae after 48 hrs by NCCLS M27A method; assay type: functional; method in brief: as §1
[10] = system: Candida albicans; assay: Antifungal activity against azole-resistant Candida albicans CN1A after 48 hrs by NCCLS M27A method; assay type: functional; method in brief: as §1
[11] = system: Alternaria alternata; assay: Antifungal activity against Alternaria alternata after 48 hrs by NCCLS M27A method; assay type: functional; method in brief: as §2

Compound | MIC [1] [µg/mL] | MIC [2] [µg/mL] | fractional inhibitory concentration index (FICI) [3] | MIC [4] [µg/mL] | MIC [5] [µg/mL] | MIC [6] [µg/mL] | MIC [7] [µg/mL] | MIC [8] [µg/mL] | MIC [9] [µg/mL] | MIC [10] [µg/mL] | MIC [11] [µg/mL]
COc1ccc2cc3[n+](cc2c1OC)CCc1cc2c(cc1-3)OCO2.[Cl-] [BERBERINE CHLORIDE] | 31.3 | 62.5 | 0.5 | 31.3 | 15.6 | 31.3 | 7.8 | 31.3 | 78.1 | 15.6 | 125
CC(=O)O[C@H]1C=C(C=O)[C@](O)(C=O)[C@@]2(C)[C@H](OC(C)=O)CCC(C)(C)[C@H]12 [PARRITADIAL] |  |  | 1.5 | 1000 (≈ 2730 µM) | 250 |  |  |  |  |  | 
CC(=O)O[C@@H]1C=C(C=O)[C@](O)(C=O)[C@@]2(C)CCCC(C)(C)[C@H]12 [CINNAMODIAL] | 31.3 (≈ 102 µM) | 125 (≈ 405 µM) | 0.3 | 62.5 (≈ 203 µM) | 15.6 | 15.6 (≈ 50.6 µM) | 31.3 (≈ 102 µM) | 15.6 (≈ 50.6 µM) | 31.3 (≈ 102 µM) | 62.5 (≈ 203 µM) | 3.9 (≈ 12.6 µM)
CC(=O)N1CCN(c2ccc(OCC3COC(Cn4ccnc4)(c4ccc(Cl)cc4Cl)O3)cc2)CC1 (centres undefined) [KETOCONAZOLE] | 0.04 (≈ 0.0753 µM) | 93.8 (≈ 177 µM) |  | 0.4 (≈ 0.753 µM) |  | 31.3 (≈ 58.9 µM) |  | 93.8 (≈ 177 µM) | 1.2 (≈ 2.26 µM) | 93.8 (≈ 177 µM) | 
CC1(C)CCC[C@@]2(C)[C@H]1[C@@H](O)C=C(C=O)[C@]2(O)C=O [MUKAADIAL] |  |  | 0.8 | 1000 (≈ 3750 µM) | 250 |  |  |  |  |  | 
CC(=O)O[C@@H]1C=C2C(=O)OC[C@]2(O)[C@@]2(C)CCCC(C)(C)[C@H]12 [CINNAMOSMOLIDE] | 625 (≈ 2030 µM) | 78.1 (≈ 253 µM) |  | 1250 (≈ 4050 µM) |  | 313 (≈ 1020 µM) | 625 (≈ 2030 µM) | 156 (≈ 506 µM) | 1250 (≈ 4050 µM) | 23.4 (≈ 75.9 µM) | 
C=CCc1cc2c(c(OC)c1OC)OCO2 [DILLAPIOLE] |  |  |  | 500 (≈ 2250 µM) |  |  |  |  |  |  | 

— ChEMBL document CHEMBL1142598, “Phytochemistry and antifungal properties of the newly discovered tree Pleodendron costaricense” (2006)
